Peptide text beside a SMILES is read from it.
Test system: Micrococcus luteus
Experiment: Inhibition of [125I]ristocetin binding to micrococcus luteus cells.
Assay type: functional, organism-based
Method in brief: (§1)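 Lyophilized M. luteus cells were boiled in 1% sodium lauryl sulfate, washed with water, and stored at 4 °C. Ristocetin was iodinated with 125I/I2 and purified on CM-cellulose. Duplicate tubes held 50 μg cells, 1 μg labeled antibiotic and varied N-acetyl peptide in sodium citrate buffer, pH 5.1, in 0.2 mL at room temperature. Tubes were centrifuged at 10000g for 10 min and supernatant γ-counted. Ki came from Cheng-Prusoff using the Scatchard Kd.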

| SMILES | Ki [µM] |
| --- | --- |
| CC(=O)N[C@H](C)C(=O)O | 3200 |
| CC(=O)N[C@H](C)C(=O)NCC(=O)O | 3100 |
| CC(=O)N[C@H](C)C(=O)N[C@H](Cc1ccccc1)C(=O)O | 8.7 |
| CC(=O)N[C@H](CC(C)C)C(=O)NCC(=O)O | 11000 |
| CC(=O)N[C@H](C)C(=O)N[C@H](C)C(=O)O | 73 |
| CC(=O)N[C@H](C)C(=O)N[C@H](C)C(=O)N[C@H](C)C(=O)O | 42 |
| CC(=O)N[C@H](Cc1ccccc1)C(=O)O | 100 |
| CC(=O)NCC(=O)N[C@H](Cc1ccccc1)C(=O)O | 9.8 |
| CSCC[C@@H](NC(C)=O)C(=O)O | 2400 |
| CC(=O)N[C@H](Cc1c[nH]c2ccccc12)C(=O)O | 160 |
| CC(=O)NCC(=O)N[C@@H](CC(C)C)C(=O)O | 590 |
| CC(=O)N[C@H](CC(C)C)C(=O)N[C@H](CC(C)C)C(=O)O | 4500 |
| CC(=O)N[C@@H](Cc1ccccc1)C(=O)NCC(=O)NCC(=O)O (Ac-Phe-Gly-Gly-OH) | 1600 |
| CC(=O)N1CCC[C@H]1C(=O)NCC(=O)NCC(=O)O (Ac-Pro-Gly-Gly-OH) | 1600 |
| CC(=O)N[C@@H](Cc1c[nH]c2ccccc12)C(=O)NCC(=O)NCC(=O)O (Ac-Trp-Gly-Gly-OH) | 1200 |
| CC(=O)NCC(=O)O [ACETURIC ACID] | 29000 |

Test system: Micrococcus luteus
Experiment: Inhibition of [125I]ristocetin binding to micrococcus luteus cell wall (UDP-N-acetylmuramylpentapeptide).
Assay type: functional, organism-based
Method in brief: as §1

| SMILES | Ki [µM] |
| --- | --- |
| CC(=O)N[C@H](CC(N)=O)C(=O)O | 9000 |
| CC(=O)NCC(=O)N[C@@H](C(=O)O)C(C)C | 340 |
| CC(=O)NCC(=O)N[C@H](CC(N)=O)C(=O)O | 720 |
| CC(=O)NCC(=O)N[C@H](CO)C(=O)O | 540 |
| CC(=O)N[C@@H](C(=O)O)C(C)C | 3100 |
| CC[C@@H](C)[C@@H](NC(C)=O)C(=O)O | 2800 |
| CC(=O)NCC(=O)N[C@H](C)C(=O)O | 130 |
| CC(=O)NCC(=O)NCC(=O)O | 4600 |
| CC(=O)N[C@H](CC(C)C)C(=O)NCC(=O)NCC(=O)O | 1900 |
| CC(=O)N[C@H](CC(C)C)C(=O)O | 2800 |
| CC(=O)NC(C(=O)O)c1ccc(O)cc1 (centres undefined) | 4200 |
| C[C@@H](NC(=O)OCc1ccccc1)C(=O)O | 5100 |
| CC(=O)N[C@@H](CC(C)C)C(=O)NCC(=O)NCC(=O)O | 2000 |
| CC(=O)NCC(=O)N[C@@H](C(=O)O)[C@H](C)O | 4700 |
| CC(=O)N[C@@H](CCCCN)C(=O)N[C@H](C)C(=O)N[C@H](C)C(=O)O | 16 |
| CC(=O)NCC(=O)N[C@H](CC(=O)O)C(=O)O | 1400 |
| CC(=O)NCC(=O)NCC(=O)NCC(=O)O (Ac-Gly-Gly-Gly-OH) | 7100 |
| CC(=O)N[C@@H](Cc1ccc(O)cc1)C(=O)NCC(=O)NCC(=O)O (Ac-Tyr-Gly-Gly-OH) | 1300 |

— ChEMBL document CHEMBL1124626, “Inhibition of 125I-labeled ristocetin binding to Micrococcus luteus cells by the peptides related to bacterial cell wall mucopeptide precursors: quantitative structure-activity relationships” (J Med Chem, 1989)
